In data set [1] the test system is T. brucei brucei trypomastigotes. Briefly: Antitrypanosomal activity on T. brucei brucei trypomastigotes. The conditions noted are these: for Antitrypanosomal selectivity Index: CC50 HepG2 / IC50 T. brucei brucei; for times more potent than the meta-substituted analogue: T. brucei brucei IC50, para versus meta (15 vs 16, 21 vs 22). Type of data set: cell-based, Trypanosoma brucei brucei.

For data set [2], the system named is L. infantum axenic amastigotes. Briefly: Antileishmanial activity on L. infantum axenic amastigotes. Format: cell-based. The conditions noted are these: Leishmania infantum, 48 h, read-out: IC50 L. infantum axenic amastigotes. The essentials:
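They were moved to RPMI at pH 5.4 for 24 h at 24°C, then 24 h at 37°C, to give axenic amastigotes. Compounds in DMSO (final <0.5% v/v) were tested in duplicate for 48 h at 37°C. Read-out was Steady Glow luminescence. IC50 came from non-linear regression, mean of three independent experiments.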

A short description of data set [3]: Cytotoxic evaluation on HepG2 cell line. Format: cell-based. The conditions noted are these: human, HepG2 cells (hepatocarcinoma cell line). The essentials:
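HepG2 cells were seeded at 1 × 10^5 cells/mL in Alpha MEM with 10% FBS, 2 mM L-glutamine and antibiotics, and pre-incubated for 24 h at 37°C, 5% CO2. Compounds were added at various concentrations for 72 h, and wells were checked for precipitate. MTT (0.5 mg/mL) was added for 2 h, formazan was dissolved in DMSO, and A570 was read. Doxorubicin was the positive control. CC50 came from non-linear regression, mean of three independent experiments.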

The nature of data set [4]: Cyclic voltammetry, reduction potentials. Type of data set: physicochemical. The conditions noted are these: DMSO/TBAPF6, SCE/GC, 1 electron reversible reduction, V versus NHE.
The test system of data set [5] is T. brucei brucei trypomastigotes NTR over-expressing strain. Description: Bioactivation study, strain overexpressing the nitroreductase. Format: cell-based, Trypanosoma brucei. The conditions noted are these: for IC50: Trypanosoma brucei, 72 h, read-out: IC50 T. brucei brucei trypomastigotes NTR over-expressing strain; for Fold change: wild type IC50 / NTR over-expressing IC50. The essentials:
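Bloodstream T. brucei S427 'single marker' was grown at 37°C in HMI9-T with 2.5 µg/mL G418. The NTR1-overexpressing line also received 2.5 µg/mL phleomycin, with NTR induced by 1 µg/mL tetracycline 48 h before assay. Triplicate cultures were seeded at 1 × 10^5 cells/mL with inhibitor and counted after 72 h. EC50 came from a two-parameter fit (slope factor m) to background-corrected density as % of uninhibited control. Fold change is wild-type IC50 / overexpressor IC50.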

Data set [6] deals with T. brucei brucei trypomastigotes wild type strain. Briefly: Bioactivation study, wild type strain. Type of data set: cell-based. To be noted: Trypanosoma brucei, 72 h, read-out: IC50 T. brucei brucei trypomastigotes wild type strain.
Data set [7] can be described thus: Chemical stability of the product. Type of data set: physicochemical. The conditions noted are these: in words; cyclises to 25 on recrystallisation from acetonitrile.
The nature of data set [8]: Aqueous solubility as observed in the biological assays. Type of data set: physicochemical. To be noted: in words.

For the compound `O=Cc1ccc(-c2cc3cccc([N+](=O)[O-])c3[nH]c2=O)cc1` [Compound 15, 3-(4-formylphenyl)-8-nitroquinolin-2(1H)-one], in data set [1], the “Antitrypanosomal selectivity Index” value is listed as 60 and the “times more potent than the meta-substituted analogue” value worked out at 11. Moreover, in data set [2], the IC50 turned out to be 35 ± 1.7 µM. The compound also had a CC50 at 72 h in data set [3] of 30 ± 3.7 µM.

Consider `O=C(O)c1ccc(-c2cc3cccc([N+](=O)[O-])c3[nH]c2=O)cc1` [Compound 21, 3-(4-carboxyphenyl)-8-nitroquinolin-2(1H)-one], for which the “E° (reduction potential)” value in data set [4] is given as -0.56 V. In data set [1], the “Antitrypanosomal selectivity Index” value amounted to 80 and the “times more potent than the meta-substituted analogue” value is 5. Also, in data set [5], the IC50 was determined as 4.2 ± 0.2 µM and the Fold change came to 1.3. In data set [2], the IC50 was over 100 µM. Further, in data set [6], the IC50 came to 5.4 ± 0.12 µM. The same compound registered a CC50 at 72 h in data set [3] of 120 ± 7 µM.

On to `O=c1[nH]c2c([N+](=O)[O-])cccc2cc1-c1ccc(Cl)cc1` [Compound 5, 3-(4-chlorophenyl)-8-nitroquinolin-2(1H)-one], for which the IC50 in data set [2] is over 3 µM. For the same compound, the CC50 at 72 h in data set [3] is over 3 µM.

Regarding `COc1nc2c([N+](=O)[O-])cccc2cc1-c1ccc(C(=O)O)cc1` [Compound 26, 3-(4-carboxyphenyl)-2-methoxy-8-nitroquinoline], the half-inhibitory concentration (IC50) in data set [2] came to 12.8 µM.

In the case of `COC(=O)c1ccc(-c2cc3cccc([N+](=O)[O-])c3[nH]c2=O)cc1` [Compound 18, 3-(4-methoxycarbonylphenyl)-8-nitroquinolin-2(1H)-one], the IC50 in data set [2] is over 12.5 µM. Also, in data set [3], the CC50 at 72 h was over 12.5 µM.

On to `CCCCCCCCCCCCCCCCOP(=O)([O-])OCC[N+](C)(C)C` [Miltefosine, reference compound], for which the IC50 in data set [2] amounted to 0.8 ± 0.2 µM. In data set [3], this compound registered a CC50 at 72 h of 84.5 ± 8.8 µM.

With `O=c1[nH]c2c([N+](=O)[O-])cccc2cc1-c1ccccc1` [Compound 1, 8-nitro-3-phenylquinolin-2(1H)-one], in data set [4], the “E° (reduction potential)” value is -0.59 V. Further, the “Antitrypanosomal selectivity Index” value in data set [1] is recorded as over 2. Also, in data set [2], the IC50 was over 12 µM. The compound further displayed a CC50 at 72 h in data set [3] of over 12 µM.

Consider `O=C(O)c1ccccc1-c1cc2cccc([N+](=O)[O-])c2[nH]c1=O` [Compound 23, 3-(2-carboxyphenyl)-8-nitroquinolin-2(1H)-one], for which the IC50 in data set [2] was over 100 µM. In data set [3], this compound gave a CC50 at 72 h of over 100 µM.

`O=c1[nH]c2c([N+](=O)[O-])cccc2cc1-c1ccsc1` [Compound 8, 8-nitro-3-(thiophen-3-yl)quinolin-2(1H)-one]: the IC50 in data set [2] was over 6 µM. The CC50 at 72 h in data set [3] is over 6 µM.

`O=c1[nH]c2c([N+](=O)[O-])cccc2cc1-c1cccnc1` [Compound 10, 8-nitro-3-(pyridine-3-yl)quinolin-2(1H)-one]: the “Antitrypanosomal selectivity Index” value in data set [1] is over 9. In data set [2], the IC50 is over 50 µM. Further, the half-maximal cytotoxic concentration (CC50) at 72 h in data set [3] was over 25 µM.

Turning to `CSc1ccc(OCc2ncc([N+](=O)[O-])n2C)cc1` [Fexinidazole, reference compound], in data set [1], the “Antitrypanosomal selectivity Index” value is listed as over 250. The IC50 in data set [2] is 3.3 ± 0.7 µM. In data set [3], this compound displayed a CC50 at 72 h of over 100 µM.

`O=Cc1ccccc1-c1cc2cccc([N+](=O)[O-])c2[nH]c1=O` [Compound 17, 3-(2-formylphenyl)-8-nitroquinolin-2(1H)-one]: the “Antitrypanosomal selectivity Index” value in data set [1] is reported as over 7. Also, the IC50 in data set [2] was found to be 9.8 ± 1.2 µM. Moreover, in data set [3], the CC50 at 72 h is over 50 µM.

`O=c1[nH]c2c([N+](=O)[O-])cccc2cc1-c1ccc(CO)cc1` [Compound 12, 3-(4-hydroxymethylphenyl)-8-nitroquinolin-2(1H)-one]: the “Antitrypanosomal selectivity Index” value in data set [1] is recorded as over 13. In addition, the IC50 in data set [2] is over 25 µM. The CC50 at 72 h in data set [3] was over 25 µM.

With `O=c1[nH]c2c([N+](=O)[O-])cccc2cc1-c1ccc(C(F)(F)F)cc1` [Compound 7, 8-nitro-3-(4-trifluoromethylphenyl)quinolin-2(1H)-one], the “E° (reduction potential)” value in data set [4] is given as -0.53 V. For the same compound, in data set [2], the IC50 was over 6 µM. Also, in data set [3], the CC50 at 72 h is over 6 µM.

Consider `Nc1ccc(-c2cc3cccc([N+](=O)[O-])c3[nH]c2=O)cc1` [Compound 4, 3-(4-aminophenyl)-8-nitroquinolin-2(1H)-one], for which, in data set [2], the IC50 was over 3 µM. Further, in data set [3], the CC50 at 72 h is over 3 µM.

As to `O=C(O)c1cccc(-c2cc3cccc([N+](=O)[O-])c3[nH]c2=O)c1` [Compound 22, 3-(3-carboxyphenyl)-8-nitroquinolin-2(1H)-one], the “Antitrypanosomal selectivity Index” value in data set [1] was over 13. Moreover, the IC50 in data set [2] was over 100 µM. The CC50 at 72 h in data set [3] was over 100 µM.

On to `NCCCC(N)(C(=O)O)C(F)F` (stereo not shown) [Eflornithine, reference compound], for which the “Antitrypanosomal selectivity Index” value in data set [1] is given as over 6. In data set [3], this compound registered a CC50 at 72 h of over 100 µM.

Regarding `COc1cccc2c1C(=O)c1c(O)c3c(c(O)c1C2=O)C[C@@](O)(C(=O)CO)C[C@@H]3O[C@H]1C[C@H](N)[C@H](O)[C@H](C)O1` [Doxorubicin, reference compound], in data set [3], the midpoint of cytotoxicity, the CC50 at 72 h, lay at 0.2 ± 0.02 µM.

Consider `O=c1[nH]c2c([N+](=O)[O-])cccc2cc1C#Cc1ccccc1` [Compound 24, 8-nitro-3-phenylethynylquinolin-2(1H)-one], for which the stability result in data set [7] is given as “too unstable”.

Turning to `O=c1[nH]c2c([N+](=O)[O-])cccc2cc1-c1ccco1` [Compound 9, 3-(2-furanyl)-8-nitroquinolin-2(1H)-one], the IC50 in data set [2] is over 3 µM. Further, the cytotoxic concentration (CC50) at 72 h in data set [3] was over 3 µM.

In the case of `CC1CS(=O)(=O)CCN1/N=C/c1ccc([N+](=O)[O-])o1` (stereo not shown) [Nifurtimox, reference compound], in data set [5], the IC50 is 0.6 ± 0.05 µM and the Fold change came to 3.1. In addition, the IC50 in data set [6] was 1.9 ± 0.05 µM.

As to `Cc1ccc(C(=O)Nc2ccc(S(=O)(=O)O)c3cc(S(=O)(=O)O)cc(S(=O)(=O)O)c23)cc1NC(=O)c1cccc(NC(=O)Nc2cccc(C(=O)Nc3cc(C(=O)Nc4ccc(S(=O)(=O)O)c5cc(S(=O)(=O)O)cc(S(=O)(=O)O)c45)ccc3C)c2)c1` [Suramin, reference compound], the “Antitrypanosomal selectivity Index” value in data set [1] is listed as over 3333. The compound also displayed a CC50 at 72 h in data set [3] of over 100 µM.

Consider `O=c1[nH]c2c([N+](=O)[O-])cccc2cc1-c1ccc(O)cc1` [Compound 3, 3-(4-hydroxyphenyl)-8-nitroquinolin-2(1H)-one], for which, in data set [2], the IC50 is over 3 µM. Besides, in data set [3], the CC50 at 72 h is over 3 µM.

On to `O=[N+]([O-])c1cccc2cc3cc(-c4ccccc4)oc3nc12` [Compound 25, 8-nitro-2-phenyl-furo[2,3-b]quinoline], for which, in data set [8], the aqueous solubility entry was “very poor aqueous solubility”.

For the compound `C[C@@H]1[C@H](O)[C@@H](C)/C=C/C=C/C=C/C=C/C=C/C=C/C=C/[C@H](O[C@@H]2O[C@H](C)[C@@H](O)[C@H](N)[C@@H]2O)C[C@@H]2O[C@](O)(C[C@@H](O)C[C@@H](O)[C@H](O)CC[C@@H](O)C[C@@H](O)CC(=O)O[C@H]1C)C[C@H](O)[C@H]2C(=O)O` [Amphotericin B, reference compound], the IC50 in data set [2] worked out at 0.06 ± 0.001 µM. This compound yielded a CC50 at 72 h in data set [3] of 7 ± 0.25 µM.

`COc1ccc(-c2cc3cccc([N+](=O)[O-])c3[nH]c2=O)cc1` [Compound 2, 3-(4-methoxyphenyl)-8-nitroquinolin-2(1H)-one]: the IC50 in data set [2] was over 6 µM. Also, the CC50 at 72 h in data set [3] is over 6 µM.

As to `O=c1[nH]c2c([N+](=O)[O-])cccc2cc1-c1cccc(CO)c1` [Compound 13, 3-(3-hydroxymethylphenyl)-8-nitroquinolin-2(1H)-one], in data set [1], the “Antitrypanosomal selectivity Index” value is over 17. For the same compound, the IC50 in data set [2] came out at 29.3 ± 4.2 µM. Besides, the CC50 at 72 h in data set [3] is over 25 µM.

For the compound `O=c1[nH]c2c([N+](=O)[O-])cccc2cc1-c1ccccc1CO` [Compound 14, 3-(2-hydroxymethylphenyl)-8-nitroquinolin-2(1H)-one], in data set [1], the “Antitrypanosomal selectivity Index” value is over 14. In data set [2], the IC50 was 22 ± 2 µM. The compound also registered a CC50 at 72 h in data set [3] of over 100 µM.

With `O=Cc1cccc(-c2cc3cccc([N+](=O)[O-])c3[nH]c2=O)c1` [Compound 16, 3-(3-formylphenyl)-8-nitroquinolin-2(1H)-one], the “Antitrypanosomal selectivity Index” value in data set [1] is reported as over 18. In addition, the IC50 in data set [2] was 10.2 ± 0.6 µM. In addition, the CC50 at 72 h in data set [3] was over 100 µM.

With `O=c1[nH]c2c([N+](=O)[O-])cccc2cc1-c1ccc(F)cc1` [Compound 6, 3-(4-fluorophenyl)-8-nitroquinolin-2(1H)-one], the IC50 in data set [2] was over 6 µM. Also, in data set [3], the CC50 at 72 h was over 6 µM.

Usually IC50 stands for the concentration at which inhibition is half-maximal. By CC50 is commonly meant the concentration at which the toxic effect on the cells reaches its halfway point. Lower therefore signals greater toxicity to the cells.

Values taken from PMC7089779 (ChemMedChem, 2018).
